According to ChEMBL document CHEMBL3580660, “Synthesis and Biological Evaluation of Novel Olean-28,13β-lactams as Potential Antiprostate Cancer Agents” (J Med Chem, 2015):
Calls of active or inactive are those of the source. No cut-off for these calls is given here.

Key:
[1] = Apparent permeability across basolateral to apical side in human Caco2 cells at 0.5 uM measured after 30 mins by LC-MS/MS analysis; type: ADME, cell-based; settings: Caco-2
How it was run: (§1)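 Caco2 monolayers (passages 20−40) grown 21 days at 37 °C, 5% CO2; integrity checked by TEER. Test drug 0.5 μM applied in triplicate, apical pH 6.8, basolateral pH 7.4, 37 °C for 30 min, A→B and B→A. Donor and receiver sampled, concentration by LC−MS/MS; Papp calculated; efflux ratio = Papp B→A / Papp A→B.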

[2] = target: T1, Cytochrome P450 1A2 (Homo sapiens, UniProt P05177); assay: Inhibition of CYP1A2 in human liver microsomes after 1 hr by LC-MS/MS analysis
T1 sequence (P05177 whole entry): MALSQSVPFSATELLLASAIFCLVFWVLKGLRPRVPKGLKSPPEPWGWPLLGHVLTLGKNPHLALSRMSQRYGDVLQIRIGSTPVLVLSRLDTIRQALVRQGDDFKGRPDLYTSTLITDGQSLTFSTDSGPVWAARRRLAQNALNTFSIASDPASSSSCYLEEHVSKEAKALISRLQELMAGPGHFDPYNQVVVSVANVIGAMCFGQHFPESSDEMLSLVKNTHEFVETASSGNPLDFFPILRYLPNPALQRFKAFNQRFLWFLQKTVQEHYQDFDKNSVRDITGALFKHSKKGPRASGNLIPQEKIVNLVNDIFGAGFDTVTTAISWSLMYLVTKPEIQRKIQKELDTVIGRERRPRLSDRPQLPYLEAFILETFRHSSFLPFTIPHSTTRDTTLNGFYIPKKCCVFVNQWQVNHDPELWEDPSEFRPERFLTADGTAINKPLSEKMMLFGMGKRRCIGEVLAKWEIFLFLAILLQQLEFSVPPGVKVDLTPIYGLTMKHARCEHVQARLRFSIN

[3] = Antiproliferative activity against human Bel7404 cells after 72 hrs by CCK8 assay; type: functional, cell-based; settings: BEL-7404, 72 h
How it was run: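 CCK-8 assay: DU-145, H460, Bxpc-3, BEL-7404 and nontumor WPMY-1 cells seeded at 5 × 10^3 cells/well in 10% FCS DMEM overnight, then exposed in triplicate to 0.041−10 μM for 72 h. CCK-8 added for final 30 min, absorbance 450 nm; inhibition relative to medium-only controls after background subtraction; IC50 as concentration giving 50% inhibition.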

[4] = Half life in human liver microsomes by LC-MS/MS analysis; type: ADME
How it was run: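 Human liver microsomes at 0.2 mg/mL protein in 100 mM potassium phosphate−MgCl2 buffer pH 7.4, compound 5 μM with NADPH system at 37 °C; stopped with acetonitrile at 0, 5, 10, 15, 30, 60 min. After centrifugation, remaining compound quantified by LC−MS/MS to derive t1/2; mean ± SD.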

[5] = test system: DU-145; assay: Induction of cell cycle arrest in human DU145 cells assessed as cells accumulation at G2/M phase at 0.16 uM after 24 hrs by propidium iodide staining-based flow cytometry (reference value: 22%); type: functional
[6] = test system: Mus musculus; assay: Acute toxicity in ICR mouse assessed as mortality at 409.6 mg/kg, oral gavage after 4 to 14 days; type: organism-based; settings: in vivo
How it was run: (§2)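 ICR mice of both sexes, 7 weeks old, held under SPF conditions. Each got one gavage dose (800, 640, 512, 409.6 or 327.8 mg/kg) or vehicle, n = 8 per group. Deaths were recorded at 1 h, 4 h, 3 d and 4–14 d. Behaviour, water and food intake, body weight and activity were followed to day 14. LD50 given with 95% confidence limits.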

[7] = test system: Mus musculus; assay: Acute toxicity in ICR mouse assessed as mortality at 512 mg/kg, oral gavage after 1 hr; type: organism-based; settings: in vivo; how it was run: as §2
[8] = target: Cytochrome P450 3A4 (Homo sapiens, UniProt P08684); assay: Inhibition of CYP3A4 in human liver microsomes using midazolam as substrate after 1 hr by LC-MS/MS analysis
[9] = test system: Mus musculus; assay: Acute toxicity in ICR mouse assessed as mortality at 640 mg/kg, oral gavage after 1 hr; type: organism-based; settings: in vivo; how it was run: as §2
[10] = Acute toxicity oral gavage treated in ICR mouse assessed as mortality measured up to 14 days; type: organism-based; settings: in vivo; how it was run: as §2
[11] = test system: DU-145; assay: Antiproliferative activity against human DU145 cells at 2 uM after 72 hrs by CCK8 assay; type: functional; settings: DU-145, 72 h
How it was run: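 DU-145 screening at single concentration 2 μM for 72 h, proliferation by CCK-8 (cells 5 × 10^3/well in 10% FCS DMEM). Percent inhibition vs untreated, background-corrected; mean ± SD from three independent experiments.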

[12] = test system: Mus musculus; assay: Acute toxicity in ICR mouse assessed as total mortality at […] mg/kg, oral gavage up to 14 days; type: organism-based; settings: in vivo, 336 h; how it was run: as §2
[13] = test system: Mus musculus; assay: Acute toxicity in ICR mouse assessed as mortality at 512 mg/kg, oral gavage after 4 hrs; type: organism-based; settings: in vivo; how it was run: as §2
[14] = test system: DU-145; assay: Induction of cell cycle arrest in human DU145 cells assessed as cells accumulation at G0/G1 phase at 0.16 uM after 24 hrs by propidium iodide staining-based flow cytometry (reference value: 54%); type: functional
[15] = Apparent permeability across apical to basolateral side in human Caco2 cells at 0.5 uM measured after 30 mins by LC-MS/MS analysis; type: ADME, cell-based; settings: Caco-2; how it was run: as §1
[16] = test system: Mus musculus; assay: Acute toxicity in ICR mouse assessed as mortality at 512 mg/kg, oral gavage after 4 to 14 days; type: organism-based; settings: in vivo; how it was run: as §2
[17] = Stability in rat plasma assessed as compound remaining after 1 hr by LC-MS/MS analysis; type: ADME, cell-free; settings: read-out: Stability
How it was run: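 Compound at 50 ng/mL incubated in pooled heparinized rat plasma, 37 °C, 60 min. Proteins precipitated with 5 volumes cold acetonitrile containing internal standard; remaining compound measured by LC−MS/MS and expressed as percent remaining; mean ± SD.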

[18] = test system: DU-145; assay: Effect on Akt protein expression in human DU145 cells at 0.08 to 0.32 uM after 24 hrs by Western blot analysis; type: functional, cell-based
How it was run: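 DU-145 cells (5 × 10^5/well) in 10% FCS Ham's F-12K overnight, treated in duplicate with compound or vehicle 24 h; lysed (Tris pH 8, EGTA, NaCl, NP-40, Triton X-100), protein by BCA. Blots blocked in 5% milk, probed for AKT, p-AKT Ser473, mTOR, p-mTOR Ser2448, Bax, Bcl-2, β-actin; ECL detection, densitometry relative to control; three separate experiments.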

[19] = test system: Mus musculus; assay: Acute toxicity in ICR mouse assessed as mortality at 327.8 mg/kg, oral gavage after 4 to 14 days; type: organism-based; settings: in vivo; how it was run: as §2

Cytochrome P450 3A4, sequence (P08684 whole entry): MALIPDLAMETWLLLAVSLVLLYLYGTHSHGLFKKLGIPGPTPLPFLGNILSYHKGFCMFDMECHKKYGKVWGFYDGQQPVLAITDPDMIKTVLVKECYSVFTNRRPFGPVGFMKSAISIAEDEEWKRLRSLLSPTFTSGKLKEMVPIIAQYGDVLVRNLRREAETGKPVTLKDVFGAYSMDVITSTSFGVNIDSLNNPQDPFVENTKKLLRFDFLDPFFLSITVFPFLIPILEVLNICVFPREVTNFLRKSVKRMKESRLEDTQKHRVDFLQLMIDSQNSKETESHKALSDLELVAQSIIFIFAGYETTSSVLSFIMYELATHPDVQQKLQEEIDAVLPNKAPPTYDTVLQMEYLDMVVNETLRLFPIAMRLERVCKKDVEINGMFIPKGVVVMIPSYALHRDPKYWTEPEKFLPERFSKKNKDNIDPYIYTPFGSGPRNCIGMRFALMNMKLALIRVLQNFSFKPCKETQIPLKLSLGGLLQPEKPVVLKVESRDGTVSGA

In the case of CC1(C)CC[C@]23CC[C@@]4(C)[C@]5(C)CC[C@H]6C(C)(C)C(=O)C(C#N)=C[C@]6(C)C5=CC(=O)[C@@]4([C@@H]2C1)N(C1CCCCC1)C3=O, the Papp B→A at 0.5 h, 0.5 µM [1] is reported as 0.059 ×10⁻⁶ cm/s, the IC50 [2] is reported as > 100 µM and the IC50 [3] is reported as 460 nM. The half-life [4] was 39 min, the Activity [5] was 22% and the Activity [6] was “Non-toxic”. The Activity [7] was “Non-toxic”, the IC50 [8] was 932 nM and the Activity [9] was “Non-toxic”. For the same compound, the LD50 at 336 h [10] was 541 mg/kg, the inhibition at 2 µM [11] was 75% and the Activity [12] was “Toxic”. The Activity [13] was “Non-toxic”, the Activity [14] was 68% and the Papp A→B at 0.5 h, 0.5 µM [15] was 0.045 ×10⁻⁶ cm/s. For the same compound, the Activity [16] was “Non-toxic”, the remaining at 1 h [17] was 46% and the Activity [18] was “inactive”. The Activity [19] was “Non-toxic”.
